# Active and inactive are the calls of the source.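 How the source made its calls, unless noted: active means potentiation averaged over duplicate wells exceeding buffer-only control mean by more than 3 SD; inactive means the rest.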
# What was measured:
# [1] = nonspecific flux increase, KCNQ1-free cells – parental CHO cells, counter-screen for KCNQ1 potentiator project (AID 493006;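 active means duplicate-averaged activation above buffer control mean plus 5 SD of those controls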); details: parental CHO-K1 cells, FluxOR thallium flux, at 10 µM; stronger effect = higher value
# In short: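 Assay system: Untransfected host CHO-K1 cells with FluxOR thallium dye | Probe or stimulus: Potassium/thallium depolarization pulse | Schedule: Overnight 37 °C plating, 90 min RT dye, 20 min compound | Detection: Kinetic thallium-flux fluorescence | Read-out: Max-minus-min fluorescence over baseline, percent of buffer-to-R-L3 span | Benchmarks: Low control buffer, high control R-L3 activator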
# [2] = molecular target: Potassium voltage-gated channel subfamily KQT member 1 (Homo sapiens) (UniProt P51787); experiment: enhancement of KCNQ1 channel thallium flux – FluxOR thallium flux, CHO cells, duplicates, confirmation (AID 493007); details: KCNQ1 cell line, FluxOR thallium flux fluorescence, at 10 µM; stronger effect = higher value, % of reference activator effect, buffer zero;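 on outcome: cells depolarized by a potassium plus thallium sulfate stimulus after compound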
# Chain of Potassium voltage-gated channel subfamily KQT member 1 (Homo sapiens) (P51787 whole entry, looked up): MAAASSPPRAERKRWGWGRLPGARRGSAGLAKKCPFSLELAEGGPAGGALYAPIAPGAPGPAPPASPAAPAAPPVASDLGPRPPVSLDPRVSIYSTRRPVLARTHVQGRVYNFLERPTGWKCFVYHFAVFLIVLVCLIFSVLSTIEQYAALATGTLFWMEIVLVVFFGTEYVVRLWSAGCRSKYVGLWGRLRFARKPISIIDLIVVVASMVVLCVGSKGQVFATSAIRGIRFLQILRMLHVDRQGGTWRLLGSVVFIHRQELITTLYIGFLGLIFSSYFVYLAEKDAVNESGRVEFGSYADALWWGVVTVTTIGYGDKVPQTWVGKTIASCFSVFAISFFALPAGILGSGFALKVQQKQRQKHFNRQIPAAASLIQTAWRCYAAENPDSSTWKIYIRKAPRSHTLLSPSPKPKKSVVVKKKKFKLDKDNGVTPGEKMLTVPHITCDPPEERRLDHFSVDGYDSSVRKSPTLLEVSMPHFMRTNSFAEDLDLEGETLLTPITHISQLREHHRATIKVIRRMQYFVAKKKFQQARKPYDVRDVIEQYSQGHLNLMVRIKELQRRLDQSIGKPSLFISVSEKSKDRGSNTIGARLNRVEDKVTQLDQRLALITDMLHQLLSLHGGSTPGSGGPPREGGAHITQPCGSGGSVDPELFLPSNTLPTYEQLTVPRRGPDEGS
# In short: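 Material: KCNQ1-expressing CHO cell line; Incubation: FluxOR dye loading 90 min, compound exposure 20 min, room temperature; Detection: FluxOR Tl+ flux fluorescence, 10 s baseline plus 110 s recording; Read-out: percent activation between buffer and R-L3 responses; Control set: buffer-only wells as 0% and R-L3 activator as 100%; Replication: duplicate wells per compound.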
# [3] = molecular target: Potassium voltage-gated channel subfamily KQT member 2 (Rattus norvegicus) (UniProt O88943); experiment: KCNQ2 thallium flux enhancement – KCNQ2-CHO-K1 cells, selectivity assay for KCNQ1 potentiator project (AID 493009;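 active means mean duplicate potentiation above the buffer control mean plus 5 SD of buffer wells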;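 further: assay conditions were tuned for KCNQ1 rather than KCNQ2 modulators; signal is max minus min fluorescence divided by baseline after thallium stimulus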); details: FluxOR thallium flux fluorescence, at 10 µM; stronger effect = higher value, scaled: buffer 0, activator control 100
# Chain of Potassium voltage-gated channel subfamily KQT member 2 (Rattus norvegicus) (O88943 whole entry, looked up): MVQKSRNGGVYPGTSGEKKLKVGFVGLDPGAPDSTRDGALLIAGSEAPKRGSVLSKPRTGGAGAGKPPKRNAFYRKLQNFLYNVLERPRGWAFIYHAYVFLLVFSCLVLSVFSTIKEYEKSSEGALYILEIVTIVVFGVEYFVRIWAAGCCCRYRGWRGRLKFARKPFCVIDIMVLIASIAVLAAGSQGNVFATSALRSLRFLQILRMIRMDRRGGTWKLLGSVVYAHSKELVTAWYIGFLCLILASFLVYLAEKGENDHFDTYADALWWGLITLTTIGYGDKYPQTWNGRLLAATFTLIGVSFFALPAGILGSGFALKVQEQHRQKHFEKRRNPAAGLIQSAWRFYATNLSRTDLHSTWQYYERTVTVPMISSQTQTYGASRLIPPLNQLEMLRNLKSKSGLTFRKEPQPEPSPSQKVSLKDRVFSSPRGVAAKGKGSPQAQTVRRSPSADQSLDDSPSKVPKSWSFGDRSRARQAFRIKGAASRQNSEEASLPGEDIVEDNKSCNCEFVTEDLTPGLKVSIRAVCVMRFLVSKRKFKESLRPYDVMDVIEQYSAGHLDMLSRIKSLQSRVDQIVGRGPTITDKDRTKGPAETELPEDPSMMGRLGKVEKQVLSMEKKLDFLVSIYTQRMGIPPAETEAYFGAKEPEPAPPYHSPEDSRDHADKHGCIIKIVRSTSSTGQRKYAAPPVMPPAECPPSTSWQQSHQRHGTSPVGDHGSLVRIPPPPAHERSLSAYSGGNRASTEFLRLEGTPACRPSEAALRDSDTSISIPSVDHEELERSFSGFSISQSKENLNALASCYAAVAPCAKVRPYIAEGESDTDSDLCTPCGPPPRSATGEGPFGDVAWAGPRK
# [4] = molecular target: Potassium voltage-gated channel subfamily KQT member 1 (Homo sapiens) (UniProt P51787); experiment: KCNQ1 activators by electrophysiology – IonWorks patch clamp, KCNQ1-CHO cells, orthogonal assay for KCNQ1 potentiator project, confirmation (AID 493184;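 active means current rise at least 3 SD above the untreated control mean in each of two repeat wells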;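 on current potentiation: percent change of the same well's current before compound addition so 0% = no change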); details: automated patch clamp current, at 10 µM; stronger effect = higher value
# In short: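 assay system = KCNQ1-expressing CHO cells | medium = external bath solution at pH 7.4 | probe or stimulus = 2,000 ms depolarization, -90 to +40 mV | compound dosing = 10 µM final, single point | measured by = automated voltage clamp, amphotericin B perforated patch | measure = percent current increase versus pre-compound level | replication = duplicates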
# [5] = molecular target: Potassium voltage-gated channel subfamily E member 1 (Homo sapiens) + Potassium voltage-gated channel subfamily KQT member 1 (Homo sapiens) (UniProt P15382+P51787); experiment: KCNQ1-E1 channel activation – thallium flux, CHO-K1 KCNQ1/E1 cells, selectivity assay for KCNQ1 potentiator project, confirmation (AID 493186;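 active means mean duplicate activation above the buffer control mean plus 5 SD of those controls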); details: FluxOR thallium flux, at 10 µM; stronger effect = higher value
# Chain of Potassium voltage-gated channel subfamily E member 1 (Homo sapiens) + Potassium voltage-gated channel subfamily KQT member 1 (Homo sapiens) (P51787 whole entry, looked up): as the sequence (P51787 whole entry, looked up) above
# In short: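 Test system – CHO-K1 cells with KCNQ1/E1 · Measured by – FluxOR Tl+ flux fluorescence, kinetic read · Controls – buffer low control, R-L3 high control · Times – dye 90 min, compound 20 min, room temperature · Replication – duplicate wells per compound · Doses – one test concentration · Evaluation – fluorescence rise relative to baseline, as percent of R-L3 response above buffer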
compound,measurement,setting,value
Cc1ccccc1C(=O)Nc1nc(=S)ss1,activation,[1],250% (active)
same,potentiation,[2],72% (active)
same,potentiation,[3],267% (active)
same,outcome,[4],inactive
COc1ccc(CN(C)C(=O)c2cccc(NS(=O)(=O)c3ccccc3)c2)cc1F,outcome,[1],inactive
same,outcome,[2],inactive
same,outcome,[3],inactive
same,outcome,[4],inactive
CCOc1ccc(CN(CCC#N)C(=S)NC(=O)c2ccccc2)cc1,activation,[1],149% (active)
same,potentiation,[2],47% (active)
same,potentiation,[3],216% (active)
same,outcome,[4],inactive
COc1ccc(C(=O)NNC(=O)C(=O)Nc2ccc(C)cc2)cc1,activation,[1],254% (active)
same,potentiation,[2],123% (active)
same,potentiation,[3],380% (active)
same,outcome,[4],inactive
Fc1ccc(COc2ccc(Br)cc2CNCc2ccncc2)cc1,outcome,[1],inactive
same,outcome,[2],inactive
same,outcome,[3],inactive
same,outcome,[4],inactive
CC12CCC(C(=O)N(CSC(=S)N/N=C\c3ccccc3Cl)C1=O)C2(C)C (stereo not given),activation,[1],178% (active)
same,potentiation,[2],47% (active)
same,potentiation,[3],152% (active)
same,outcome,[4],inactive
O=C(NC(=S)N1CCCc2ccccc21)c1ccc(Br)cc1,activation,[1],222% (active)
same,potentiation,[2],112% (active)
same,potentiation,[3],300% (active)
same,outcome,[4],inactive
CCC1CCCCN1C(=S)NC(=O)c1cccc([N+](=O)[O-])c1 (stereo not given),activation,[1],232% (active)
same,potentiation,[2],57% (active)
same,potentiation,[3],284% (active)
same,outcome,[4],inactive
O=S(=O)(Nc1cccnc1)c1ccc(Cl)cc1,outcome,[1],inactive
same,outcome,[2],inactive
same,outcome,[3],inactive
same,outcome,[4],inactive
same,outcome,[5],inactive
CCN(C(=O)COC(=O)c1ccccc1Nc1cccc(C)c1C)C1CCS(=O)(=O)C1 (stereo not given),outcome,[1],inactive
same,outcome,[2],inactive
same,outcome,[3],inactive
same,outcome,[4],inactive
COc1ccc(C(=O)NNC(=S)NC(=O)c2cc(-c3ccccc3)nc3ccccc23)cc1,outcome,[1],inactive
same,outcome,[2],inactive
same,outcome,[3],inactive
same,outcome,[4],inactive
same,outcome,[5],inactive
Cc1cc(C)n(-c2nc(NCCN(C)C)c3c4c(sc3n2)COC(C)(C)C4)n1,outcome,[1],inactive
same,outcome,[2],inactive
same,outcome,[3],inactive
same,outcome,[4],inactive
C=CCN(CC=C)C(=S)NC(=O)Cc1cccc2ccccc12,activation,[1],210% (active)
same,potentiation,[2],68.5% (active)
same,potentiation,[3],245% (active)
same,outcome,[4],inactive
CCCOc1ccc(C(=O)NNC(=S)NC(=O)CC)cc1,outcome,[1],inactive
same,outcome,[2],inactive
same,outcome,[3],inactive
same,outcome,[4],inactive
same,outcome,[5],inactive
CC1CN(C(=S)NC(=O)c2ccc(Cl)cc2)CC(C)O1 (stereo not given),activation,[1],144% (active)
same,potentiation,[2],24% (active)
same,potentiation,[3],152% (active)
same,outcome,[4],inactive
O=C(NC(=S)Nc1nc2c(s1)CCCC2)c1ccccc1,outcome,[1],inactive
same,potentiation,[2],26% (active)
same,outcome,[3],inactive
same,outcome,[4],inactive
same,outcome,[5],inactive
O=C(O)CSc1cc(NS(=O)(=O)c2ccc(Br)cc2)c2ccccc2c1O,outcome,[1],inactive
same,outcome,[2],inactive
same,outcome,[3],inactive
same,outcome,[4],inactive
CC(C)(C)C(=O)NC(=S)NNC(=O)c1ccc(Cl)cc1Cl,outcome,[1],inactive
same,potentiation,[2],52% (active)
same,potentiation,[3],171% (active)
same,outcome,[4],inactive
Cc1onc(-c2ccccc2)c1C(=O)NC(=S)NNC(=O)c1ccccc1O,outcome,[1],inactive
same,potentiation,[2],17.5% (active)
same,outcome,[3],inactive
same,outcome,[4],inactive
same,outcome,[5],inactive
Cc1ccc(C)c(Cn2c(O)c(N=NC(=S)Nc3ccccc3F)c3ccccc32)c1,outcome,[1],inactive
same,outcome,[2],inactive
same,outcome,[3],inactive
same,outcome,[4],inactive
same,outcome,[5],inactive
Cc1ccccc1NS(=O)(=O)c1ccc2[nH]cc(C(=O)N(C)Cc3ccco3)c(=O)c2c1,outcome,[1],inactive
same,potentiation,[2],44% (active)
same,outcome,[3],inactive
same,outcome,[4],inactive
COC(=O)c1sc(NC(=S)NC(=O)c2ccccc2)nc1C,outcome,[1],inactive
same,outcome,[2],inactive
same,outcome,[3],inactive
same,outcome,[4],inactive
same,outcome,[5],inactive
COCCOC(=O)/C(=C/c1ccc(OC(=O)c2ccccc2)cc1)C(C)=O,outcome,[1],inactive
same,outcome,[2],inactive
same,outcome,[3],inactive
same,outcome,[4],inactive
same,outcome,[5],inactive
CS(=O)(=O)c1ccc(C(=O)OCc2nnc(-c3ccccc3)o2)cc1[N+](=O)[O-],outcome,[1],inactive
same,outcome,[2],inactive
same,outcome,[3],inactive
same,outcome,[4],inactive
same,outcome,[5],inactive
O=C(O)c1ccccc1C(=O)NNc1ccc(Cl)cc1,outcome,[1],inactive
same,outcome,[2],inactive
same,outcome,[3],inactive
same,outcome,[4],inactive
Cc1ccc2c(c1)C1CN(C)CCC1N2C(=S)NC(=O)c1ccc(Cl)cc1Cl (stereo not given),activation,[1],194% (active)
same,potentiation,[2],50% (active)
same,potentiation,[3],217% (active)
same,outcome,[4],inactive
CCOC(=O)c1c(C)nc2sc3c(=O)n(-c4ccc(OC)cc4)cnc3c2c1-c1ccc(OC)cc1,outcome,[1],inactive
same,outcome,[2],inactive
same,outcome,[3],inactive
same,outcome,[4],inactive
same,outcome,[5],inactive
O=c1c(Cl)c(Cl)cnn1Cc1nnc(-c2ccccc2Br)o1,outcome,[1],inactive
same,outcome,[2],inactive
same,outcome,[3],inactive
same,current potentiation,[4],14.7% (active)
COc1ccccc1C(=O)NNC(=O)C(=O)NC(C)C,outcome,[1],inactive
same,outcome,[2],inactive
same,outcome,[3],inactive
same,outcome,[4],inactive
same,outcome,[5],inactive
CCCOc1ccc(C(=O)NNC(=S)NC(=O)c2cc(-c3ccc(Cl)cc3)nc3ccccc23)cc1,outcome,[1],inactive
same,outcome,[2],inactive
same,outcome,[3],inactive
same,outcome,[4],inactive
same,outcome,[5],inactive
CN1CCN(S(=O)(=O)c2cccc(C(=O)Nc3cc(Cl)ccc3N3CCOCC3)c2)CC1,outcome,[1],inactive
same,outcome,[2],inactive
same,outcome,[3],inactive
same,outcome,[4],inactive
CCC(C)NC(=O)Cn1c(-c2ccccc2)cc(C(C)=O)c1C (stereo not given),outcome,[1],inactive
same,potentiation,[2],22% (active)
same,outcome,[3],inactive
same,outcome,[4],inactive
same,outcome,[5],inactive
O=C(NC(=S)N1CCCC(C(F)(F)F)C1)c1ccc(F)cc1 (stereo not given),activation,[1],296% (active)
same,potentiation,[2],66.5% (active)
same,potentiation,[3],260% (active)
same,outcome,[4],inactive
Nc1nnc(SCC(=O)N2CCN(c3ccccc3)CC2)n1-c1ccccc1,outcome,[1],inactive
same,outcome,[2],inactive
same,outcome,[3],inactive
same,outcome,[4],inactive
same,outcome,[5],inactive
Nc1nc(CCl)nc(Nc2ccc3ccccc3c2)n1,outcome,[1],inactive
same,outcome,[2],inactive
same,outcome,[3],inactive
same,outcome,[4],inactive
same,outcome,[5],inactive
CC(NC(=O)c1ccccc1Cl)C1CC2CCC1C2 (stereo not given),outcome,[1],inactive
same,outcome,[2],inactive
same,outcome,[3],inactive
same,outcome,[4],inactive
same,outcome,[5],inactive
C=CCn1c(O)c(N=NC(=S)Nc2ccc(OC)cc2)c2ccccc21,outcome,[1],inactive
same,potentiation,[2],33.5% (active)
same,outcome,[3],inactive
same,outcome,[4],inactive
same,outcome,[5],inactive
CCN(Cc1ccccc1)C1CCN(Cc2ccccc2)CC1,outcome,[1],inactive
same,outcome,[2],inactive
same,outcome,[3],inactive
same,outcome,[4],inactive
same,outcome,[5],inactive
COc1ccccc1OCCSc1nc2ccccc2n1CCC(=O)O,outcome,[1],inactive
same,outcome,[2],inactive
same,outcome,[3],inactive
same,outcome,[4],inactive
CCCc1ccc2oc(C(=O)N(C)CCn3ccnc3C)c(C)c2c1,outcome,[1],inactive
same,outcome,[2],inactive
same,outcome,[3],inactive
same,outcome,[4],inactive
O=C(COc1ccccc1)NC(=S)Nc1ccc(Br)cn1,outcome,[1],inactive
same,potentiation,[2],41.5% (active)
same,potentiation,[3],206% (active)
same,outcome,[4],inactive
same,activation,[5],20.3% (active)
CCn1c(CN2CCN(c3ccc(OC)cc3)CC2)nc2cc(S(=O)(=O)N(C)C)ccc21,outcome,[1],inactive
same,outcome,[2],inactive
same,outcome,[3],inactive
same,outcome,[4],inactive
same,outcome,[5],inactive
Cc1cc(C)c2ccc(C)[n+]([O-])c2c1O,outcome,[1],inactive
same,outcome,[2],inactive
same,outcome,[3],inactive
same,outcome,[4],inactive
CC(C)CC(=O)NC(=S)Nc1nc(-c2cccc3ccccc23)cs1,outcome,[1],inactive
same,potentiation,[2],60% (active)
same,potentiation,[3],156% (active)
same,outcome,[4],inactive
O=C(NCC1CCCO1)c1ccccc1OCc1ccc(F)cc1 (stereo not given),outcome,[1],inactive
same,outcome,[2],inactive
same,outcome,[3],inactive
same,outcome,[4],inactive
CC1=NOC(=O)/C1=C\c1ccc(-c2ccc(Br)cc2)o1,outcome,[1],inactive
same,outcome,[2],inactive
same,outcome,[3],inactive
same,outcome,[4],inactive
same,outcome,[5],inactive
Cc1nc2c3cc(F)ccc3n(CCN3CCCCC3)c2s1,outcome,[1],inactive
same,potentiation,[2],35% (active)
same,outcome,[3],inactive
same,outcome,[4],inactive
same,outcome,[5],inactive
CCCn1c(SCC(=O)Nc2ccccc2C(=O)OC)nc2c1c(=O)n(C)c(=O)n2C,outcome,[1],inactive
same,potentiation,[2],120% (active)
same,outcome,[3],inactive
same,outcome,[4],inactive
same,outcome,[5],inactive
O=C(NC(=S)Nc1ccccc1N1CCCC1)c1ccc(-c2cccc([N+](=O)[O-])c2)o1,outcome,[1],inactive
same,outcome,[2],inactive
same,outcome,[3],inactive
same,outcome,[4],inactive
same,outcome,[5],inactive
COc1ccc(NC(=O)CN2CCN(C3c4ccccc4-c4ccccc43)CC2)cc1,outcome,[1],inactive
same,outcome,[2],inactive
same,outcome,[3],inactive
same,outcome,[4],inactive
same,outcome,[5],inactive
CCOc1cccc(/C=N/NC(=O)C2CCCC2)c1O,outcome,[1],inactive
same,outcome,[2],inactive
same,outcome,[3],inactive
same,outcome,[4],inactive
same,outcome,[5],inactive
COC(=O)C1=C(C)N(c2ccc(F)c(Cl)c2)C(=O)C1,outcome,[1],inactive
same,outcome,[2],inactive
same,outcome,[3],inactive
same,outcome,[4],inactive
same,outcome,[5],inactive
OCCN1CCN(c2nc(-c3ccccc3)nc3c2oc2ccccc23)CC1,outcome,[1],inactive
same,outcome,[2],inactive
same,outcome,[3],inactive
same,outcome,[4],inactive
same,outcome,[5],inactive
CCn1c2ccccc2c2cc(CC(N)=O)ccc21,outcome,[1],inactive
same,outcome,[2],inactive
same,outcome,[3],inactive
same,outcome,[4],inactive
same,outcome,[5],inactive
CCOC(=O)N1CCN(C(=S)NC(=O)c2ccc(Br)cc2)CC1,outcome,[1],inactive
same,outcome,[2],inactive
same,outcome,[3],inactive
same,outcome,[4],inactive
same,outcome,[5],inactive
Cc1ccc(-n2ncc(C(=O)Nc3cc(Cl)cc(Cl)c3)c2C2CCNCC2)cc1C,outcome,[1],inactive
same,outcome,[2],inactive
same,outcome,[3],inactive
same,outcome,[4],inactive
same,outcome,[5],inactive
